# Data from PubChem BioAssay.
# The source made the active and inactive calls.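 How the source made its calls, unless noted: active means a full or partial loss of lipid-probe fluorescence in the fish gall bladder, intestine or both, judged by eye; inactive means no fluorescence loss, or compound toxic to the fish.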
# How the values were obtained:
# [1] = inhibitors of TNFa-induced NFkB p65 translocation, primary screen, imaging, HUVEC, MLSMR starter and 10KST1 sets (AID 438;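 active means inhibition above 20% together with a positive visual image hit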;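 further: compound added about 3h40 before a 20 min TNFalpha stimulation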;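 on inhibition: signal is the nuclear over cytoplasmic p65 intensity ratio per well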); conditions: HUVEC TNFa-induced p65 nuclear translocation; cell count: measured here: nuclei count (cytotoxicity indicator), at 2.08 µM; inhibition: at 2 µM, stronger effect = higher value, 0% TNFa-plus-vehicle, 100% no-TNFa wells
# [2] = endothelial E-selectin expression blockers – imaging, HUVEC, immunofluorescence, MLSMR starter and 10KST1 sets, primary screen (AID 487;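 active means visually confirmed hit in the image check and inhibition above 20%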;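 on inhibition: signal is fraction of cell area covered by stained E-selectin grains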;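 on nuclei count: 100% = median nuclei count of all wells on the same plate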); conditions: HUVEC TNFalpha-induced E-selectin immunofluorescence imaging, at 2 µM; inhibition: stronger effect = higher value; nuclei count: measured here: cell number, toxicity
# [3] = Primary imaging screen for DUSP6 inhibitors that restore phospho-Erk in transfected HeLa cells, chemical complementation (AID 609;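 active means compounds giving at least 50% inhibition in the cell-based MKP-3 phosphatase rescue imaging test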;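 on inhibition: phospho-Erk level distribution per well compared with pooled transfected vehicle control wells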); conditions: HeLa MKP-3 transfected, phospho-Erk imaging KS statistic, at 10 µM, cells stimulated with TPA for 15 min
# [4] = biological target: Dual specificity protein phosphatase 6 (Homo sapiens) (UniProt Q16828); assay: as above; conditions: HeLa MKP-3 transfected, phospho-Erk imaging KS statistic; at 10 µM; stronger effect = higher value; cells stimulated with TPA for 15 min
# Dual specificity protein phosphatase 6 (Homo sapiens), sequence (Q16828 whole entry, looked up): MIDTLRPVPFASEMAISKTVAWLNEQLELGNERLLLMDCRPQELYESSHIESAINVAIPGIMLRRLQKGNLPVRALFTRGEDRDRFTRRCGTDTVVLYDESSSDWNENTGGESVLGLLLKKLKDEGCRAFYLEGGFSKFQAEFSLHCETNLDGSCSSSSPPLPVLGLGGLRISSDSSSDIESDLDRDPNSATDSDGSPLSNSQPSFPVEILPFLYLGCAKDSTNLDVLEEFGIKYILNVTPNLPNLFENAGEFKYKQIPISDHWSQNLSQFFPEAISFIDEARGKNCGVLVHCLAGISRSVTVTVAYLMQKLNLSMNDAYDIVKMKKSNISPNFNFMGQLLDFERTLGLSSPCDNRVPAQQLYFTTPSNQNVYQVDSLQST
# [5] = biological target: Voltage-gated potassium channel subunit beta-2 (Rattus norvegicus) (UniProt P62483); assay: inhibitors of rat Kvbeta2 reductase activity – biochemical, NADPH fluorescence, primary screen (AID 622;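 active means fluorescence slope higher than the sample average by over 3 SD, cut at about -0.22 in these data, passing the limit was not always enough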;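 further: slope of raw intensity against log time taken from 70 to 1610 s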); conditions: recombinant KvBeta, 4-cyanobenzaldehyde reduction, at 10 µM, stronger effect = higher value
# Voltage-gated potassium channel subunit beta-2 (Rattus norvegicus), sequence (P62483 whole entry, looked up): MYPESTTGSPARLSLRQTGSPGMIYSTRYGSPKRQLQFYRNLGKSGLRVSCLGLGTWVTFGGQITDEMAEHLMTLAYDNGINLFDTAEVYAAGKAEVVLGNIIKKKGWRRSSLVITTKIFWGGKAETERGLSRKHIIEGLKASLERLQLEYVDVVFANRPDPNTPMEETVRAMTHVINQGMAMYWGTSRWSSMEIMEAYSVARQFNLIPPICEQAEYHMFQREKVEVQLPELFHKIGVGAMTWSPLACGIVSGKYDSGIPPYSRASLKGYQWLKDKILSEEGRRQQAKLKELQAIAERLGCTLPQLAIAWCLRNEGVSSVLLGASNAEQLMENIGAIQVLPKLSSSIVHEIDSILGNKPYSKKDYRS
# [6] = biological target: Voltage-gated potassium channel subunit beta-2 (Rattus norvegicus) (UniProt P62483); assay: enhancers of rat Kvbeta2 NADPH turnover – biochemical, NADPH fluorescence, primary screen (AID 623;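 active means NADPH fluorescence slope more negative than the mean of all samples by about 3 SD, 99.7% confidence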;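 further: fluorescence intensity change per second fitted from 20 to 320 s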); conditions: Recombinant KvBeta, NADPH fluorescence decrease slope, 10 min; at 10 µM; stronger effect = lower value
# [7] = biological target: Alpha-2C adrenergic receptor (Homo sapiens) (UniProt P18825); assay: compounds altering alpha2C-coupled GIRK flux – cell-based, HEK293 alpha2C/GIRK1/2, thallium flux, primary screen (AID 624;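 active means fluorescence slope after compound addition differing from the mean of all screened samples at 99.7% confidence, in either direction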;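 further: slope of fluorescence ratio to pre-addition baseline per second over 15 to 24 s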); conditions: thallium flux BTC fluorescence, at 10 µM, actives lie on both sides
# Alpha-2C adrenergic receptor (Homo sapiens), sequence (P18825 whole entry, looked up): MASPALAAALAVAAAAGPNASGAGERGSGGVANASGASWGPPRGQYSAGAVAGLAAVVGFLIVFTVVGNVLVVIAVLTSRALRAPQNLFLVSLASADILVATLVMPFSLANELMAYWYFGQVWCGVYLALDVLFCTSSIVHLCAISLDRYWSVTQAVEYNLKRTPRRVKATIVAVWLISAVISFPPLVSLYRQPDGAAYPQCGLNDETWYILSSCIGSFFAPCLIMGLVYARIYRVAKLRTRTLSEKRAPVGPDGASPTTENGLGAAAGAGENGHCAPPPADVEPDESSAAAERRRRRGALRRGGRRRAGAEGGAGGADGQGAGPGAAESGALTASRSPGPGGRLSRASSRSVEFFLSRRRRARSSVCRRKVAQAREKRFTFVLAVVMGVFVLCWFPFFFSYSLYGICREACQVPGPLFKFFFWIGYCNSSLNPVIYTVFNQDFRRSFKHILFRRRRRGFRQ
# [8] = inhibitors of larval lipid processing in zebrafish, primary screen, whole organism, PED6 fluorescence, gall bladder and intestine (AID 686); conditions: Zebrafish larvae PED6 lipid processing, fluorescence scoring; screened at 20 µM (by protocol);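 further: larvae 5 to 7 days old with five fish per well; signal comes from phospholipase A2 cleavage of quenched PED6 carried via bile; overnight exposure to compound and PED6 before scoring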
# How it was run: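 Test system – live zebrafish larvae aged 5-7 days, whole organism · Buffer or medium – E3 fish medium · Reagent – quenched phospholipase substrate PED6, 100 nM final, ingested by larvae · Doses – 20 µM single dose · Incubation – overnight compound and PED6 incubation · Technique – visual fluorescence microscopy scoring of gall bladder, gut · Read-out basis – visual per-well fluorescence inhibition score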
# [9] = loss of swimming-algae plug formation – whole organism, Chlamydomonas reinhardtii, WT vs cilia-less mutant, absorbance, 96-well, primary screen (AID 463189;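 active means inhibition at or above 50% relative to wild type and mutant plate controls; inactive means inhibition below 50%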;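 further: 0% = wild type cc124 cells in DMSO and 100% = ciliumless bld1 mutant cells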); conditions: Chlamydomonas reinhardtii gravitaxis, OD600 absorbance, 2 days; at 10 µM; stronger effect = higher value
# [10] = measured here: cell density z-score
# [11] = measured here: nuclear c-Myc green intensity z-score
# [12] = measured here: nuclear pErk red intensity z-score, stronger effect = higher value
Compound,cell count [1],inhibition [1],inhibition [2],nuclei count [2] [%],"z-score [3, 10]","z-score [3, 11]","z-score [3, 12]",inhibition [4],fluorescence slope [5],NADPH fluorescence slope [6],slope [7],outcome [8],inhibition [9]
Cc1ccc(NC(=O)CSC2=C(C#N)C(c3ccco3)C3=C(CCCC3=O)N2)cc1 (stereo unspecified),382,1.6% (inactive),-118% (inactive),144,1.1,-0.193,-0.0699,-0.584% (inactive),-0.438 (inactive),-5.7e-07 (inactive),0.00635 (inactive),inactive,32.7% (inactive)
CSc1nc2sc3c(c2c2nnnn12)CC(C)(C)OC3,661,-6.7% (inactive),-16.2% (inactive),187,-1.26,1.03,0.586,-5.89% (inactive),-0.496 (inactive),-6.6e-05 (inactive),0.00446 (inactive),inactive,16.5% (inactive)
CCCCC1(C(=O)OCC)CC(CN2CCOCC2)OC1=O (stereo unspecified),448,-21.5% (inactive),-182% (inactive),167,-1.27,-1.52,2.46,-8.95% (inactive),-0.314 (inactive),1.1e-05 (inactive),0.00504 (inactive),inactive,3.54% (inactive)
CCC1SC(N)=NC1=O (stereo unspecified),522,-23.4% (inactive),-58.7% (inactive),182,-1.82,1.35,1.78,-15% (inactive),-0.405 (inactive),-7.4e-05 (inactive),0.00536 (inactive),inactive,13.5% (inactive)
Nc1ncnc2nc(SCc3ccccc3)[nH]c12,352,2.1% (inactive),-52.6% (inactive),152,-0.893,1.92,0.814,-7.01% (inactive),-0.432 (inactive),-0.00013 (inactive),0.00504 (inactive),inactive,8.96% (inactive)
O=C(O)CC(C(=O)OCC1CCCO1)N1CCOCC1 (stereo unspecified),526,-5.8% (inactive),-141% (inactive),145,0.582,-0.928,-1.26,10.5% (inactive),-0.518 (inactive),-4.1e-05 (inactive),0.00538 (inactive),inactive,-1.05% (inactive)
CCOC(=O)NC(O)C(=O)c1cccs1 (stereo unspecified),507,-20.3% (inactive),-205% (inactive),153,1.4,-0.239,-0.163,22.3% (inactive),-0.5 (inactive),-0.000158 (inactive),0.00426 (inactive),inactive,16.4% (inactive)
